Consider three compounds from ChEMBL document CHEMBL1149392, “PTP-1B inhibitors: cyclopenta[d][1,2]-oxazine derivatives” (Bioorg Med Chem Lett, 2006).

In assay [1] the target is T1, Tyrosine-protein phosphatase non-receptor type 1 (Homo sapiens, UniProt P18031).
T1 sequence (P18031 whole entry): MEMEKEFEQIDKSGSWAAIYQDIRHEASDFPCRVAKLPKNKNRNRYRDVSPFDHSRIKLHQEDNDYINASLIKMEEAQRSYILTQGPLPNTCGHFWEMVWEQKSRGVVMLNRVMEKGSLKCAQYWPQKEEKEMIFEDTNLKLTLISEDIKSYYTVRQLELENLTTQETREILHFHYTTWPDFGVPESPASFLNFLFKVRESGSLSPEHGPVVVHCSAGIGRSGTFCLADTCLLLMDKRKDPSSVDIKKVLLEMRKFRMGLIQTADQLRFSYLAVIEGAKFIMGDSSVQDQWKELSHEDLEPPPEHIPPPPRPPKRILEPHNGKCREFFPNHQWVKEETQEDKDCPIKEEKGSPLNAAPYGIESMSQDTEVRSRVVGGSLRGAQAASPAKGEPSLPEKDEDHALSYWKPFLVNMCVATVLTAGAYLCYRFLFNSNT
Nature of the assay: Inhibitory activity against recombinant human PTP1B. Put shortly: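 Recombinant human PTP-1B (0.1 μg) incubated with 20 μM fluorescein diphosphate and compound in 30 mM Tris, 75 mM NaCl, 0.67 mM EDTA, 1 mM DTT, pH 8.0, for 1 h at room temperature. Product fluorescein monophosphate read by fluorescence (ex 485 nm, em 538 nm). IC50 reported.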

Assay [2] addresses T2, M-phase inducer phosphatase 2 (Homo sapiens, UniProt P30305).
T2 sequence (P30305 whole entry): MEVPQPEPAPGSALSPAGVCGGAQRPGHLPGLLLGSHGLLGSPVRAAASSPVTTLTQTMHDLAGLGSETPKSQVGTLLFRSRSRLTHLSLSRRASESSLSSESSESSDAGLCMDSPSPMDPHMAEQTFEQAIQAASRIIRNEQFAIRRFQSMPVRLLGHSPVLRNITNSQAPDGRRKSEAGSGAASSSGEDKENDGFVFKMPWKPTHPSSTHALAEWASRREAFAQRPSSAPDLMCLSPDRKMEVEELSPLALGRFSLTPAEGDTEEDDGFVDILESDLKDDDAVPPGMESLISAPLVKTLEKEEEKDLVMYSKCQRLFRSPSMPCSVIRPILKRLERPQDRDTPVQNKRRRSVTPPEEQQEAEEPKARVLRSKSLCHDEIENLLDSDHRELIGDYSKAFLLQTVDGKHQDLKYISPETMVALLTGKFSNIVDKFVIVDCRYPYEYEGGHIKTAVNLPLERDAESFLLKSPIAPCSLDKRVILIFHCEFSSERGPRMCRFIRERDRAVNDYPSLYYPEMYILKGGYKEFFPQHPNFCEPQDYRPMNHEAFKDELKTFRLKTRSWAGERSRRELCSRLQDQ
Nature of the assay: Inhibitory activity against cdc25B phosphatase. Put shortly:
(§1)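 Selectivity panel of nine phosphatases, each assayed with fluorescein diphosphate at the same concentration as in the PTP-1B assay (20 μM). IC50 values (μM) reported.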

The target of assay [3] is Serine/threonine-protein phosphatase PP1-gamma catalytic subunit (Homo sapiens, UniProt P36873). Nature of the assay: Inhibitory activity against Protein phosphatase 1. Put shortly:
as §1

Assay [4] addresses Dual specificity protein phosphatase 3 (Homo sapiens, UniProt P51452). Nature of the assay: Inhibitory activity against VH1-related phosphatase VHR. Put shortly:
as §1

Assay [5] in a line: Inhibitory activity against protein phosphatase type 2A. Put shortly:
as §1

SMILES strings stand for the structures.

As a reminder, the IC50 is the concentration at which inhibition is half-maximal.

Chain of Serine/threonine-protein phosphatase PP1-gamma catalytic subunit (P36873 whole entry): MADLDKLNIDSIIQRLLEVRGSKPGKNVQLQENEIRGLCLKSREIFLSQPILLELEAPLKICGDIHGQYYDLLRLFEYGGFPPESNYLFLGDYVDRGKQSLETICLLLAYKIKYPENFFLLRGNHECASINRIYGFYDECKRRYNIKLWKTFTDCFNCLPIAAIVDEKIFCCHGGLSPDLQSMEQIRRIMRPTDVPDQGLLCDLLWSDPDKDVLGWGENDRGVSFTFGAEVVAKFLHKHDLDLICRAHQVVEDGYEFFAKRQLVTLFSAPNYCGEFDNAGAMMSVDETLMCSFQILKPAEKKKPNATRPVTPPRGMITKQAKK
Chain of Dual specificity protein phosphatase 3 (P51452 whole entry): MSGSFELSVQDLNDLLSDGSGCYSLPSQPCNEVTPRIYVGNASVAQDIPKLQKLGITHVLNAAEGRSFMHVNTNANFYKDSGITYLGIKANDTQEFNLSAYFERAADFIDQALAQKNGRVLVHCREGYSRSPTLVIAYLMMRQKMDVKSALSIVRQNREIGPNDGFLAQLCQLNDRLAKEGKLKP

Regarding `NCc1ccc(C(=O)c2ccc3c(-c4ccc(OCC(=O)O)cc4)nocc2-3)cc1`, the results for the IC50 in assay [1], in assay [2] and in assay [3] were 2.16 µM, 10 µM and 1.3 µM, respectively.
For `CCCCCCCCCCCCCCc1ccc(C(=O)c2ccc3c(-c4ccc(OCC(=O)O)cc4)nocc2-3)cc1`, the values for the IC50 in assay [1], in assay [2] and in assay [3] were 0.14 µM, 0.12 µM and 0.22 µM, respectively.
As to `COc1ccc(C(=O)c2ccc3c(-c4ccc(OCC(=O)O)cc4)nocc2-3)cc1`, the IC50 is 181 µM in assay [4]; 0.8 µM in assay [1]; greater than 10 µM in assay [5]; 16.1 µM in assay [2]; 35.2 µM in assay [3].
